# Columns and labels:
# [1] = AUClast in C57BL/6 mouse brain at 10.8 mg/kg, iv administered as single dose measured 24 hrs by UPLC-MS/MS analysis; type: ADME, organism-based; parameters: dose 10.8 mg/kg, route intravenous, time 0 - last
# In short: (§1)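 21 animals dosed at 0 min, 3 sacrificed at each of 0, 5, 15, 30 min, 1, 4 and 24 h. Plasma was extracted by protein precipitation with phospholipid removal. Brain was weighed, bead-homogenised in 50 mM ammonium formate and extracted in acidified organic solvent. Quantified by UPLC-MS/MS (MRM). Brain ng/g taken as ng/mL. Parameters came from noncompartmental analysis. Kp = AUClast brain/plasma.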
# [2] = Metabolic stability in mouse liver microsomes assessed as parent compound remaining at 1 uM after 60 mins by UPLC-MS/MS analysis; type: ADME, microsome; details: microsomes, 1 h, 1 µM
# In short: (§2)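 Compound at 1 μM with 0.5 mg/mL mouse or human liver microsomes in 100 mM potassium phosphate pH 7.4, 3.3 mM MgCl2, 1 mM NADPH, at 37 °C. Started with NADPH; minus-NADPH control run. Stopped at 0, 5, 15, 30, 45 and 60 min with acetonitrile/formic acid plus internal standard. Parent remaining by UPLC-MS/MS, in triplicate.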
# [3] = test system: Mus musculus; experiment: Acute toxicity in C57BL/6 mouse assessed as lethargy at 10.8 mg/kg, iv after 1 hr post-injection; type: organism-based; details: in vivo
# [4] = Tmax in C57BL/6 mouse plasma at 10.8 mg/kg, iv administered as single dose measured 24 hrs by UPLC-MS/MS analysis; type: ADME, organism-based
# In short: (§3)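 Plasma extracted by protein precipitation/phospholipid removal; brain weighed, homogenised in 50 mM ammonium formate, extracted in acidified organic solvent, ng/g taken as ng/mL. Quantified by UPLC-MS/MS (MRM); parameters by noncompartmental analysis.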
# [5] = test system: Mus musculus; experiment: Acute toxicity in C57BL/6 mouse assessed as piloerection at 10.8 mg/kg, sc after 1 hr post-injection; type: organism-based; details: in vivo
# [6] = Apparent half-life of the terminal disposition phase in C57BL/6 mouse plasma at 10.8 mg/kg, iv administered as single dose measured 24 hrs by UPLC-MS/MS analysis; type: ADME, organism-based; details: read-out: t1/2 lambda z (converted); in short: as §3
# [7] = test system: Mus musculus; experiment: Acute toxicity in C57BL/6 mouse assessed as piloerection at 10.8 mg/kg, po after 1 hr post-injection; type: organism-based; details: in vivo
# [8] = Cmax in C57BL/6 mouse brain at 10.8 mg/kg, iv administered as single dose measured 24 hrs by UPLC-MS/MS analysis; type: ADME, organism-based; parameters: dose 10.8 mg/kg, route intravenous; in short: as §1
# [9] = Metabolic stability in human plasma assessed as parent compound remaining at 5 uM after 4 hrs by UPLC-MS/MS analysis; type: ADME, cell-free; details: read-out: Stability
# In short: (§4)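 Compound at 5 μM was incubated in mouse or human plasma at 37 °C with shaking. Sampled at 0, 5, 15, 30, 60, 120 and 240 min and stopped with ice-cold acetonitrile/0.1% formic acid containing internal standard. Supernatants analysed by UPLC-MS/MS for parent remaining. Run in triplicate.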
# [10] = Apparent half-life of the terminal disposition phase in C57BL/6 mouse brain at 10.8 mg/kg, iv administered as single dose measured 24 hrs by UPLC-MS/MS analysis; type: ADME, organism-based; details: read-out: t1/2 lambda z (converted); in short: as §1
# [11] = Cmax in C57BL/6 mouse plasma at 10.8 mg/kg, iv administered as single dose measured 24 hrs by UPLC-MS/MS analysis; type: ADME, organism-based; parameters: dose 10.8 mg/kg, route intravenous; in short: as §3
# [12] = test system: Mus musculus; experiment: Acute toxicity in C57BL/6 mouse assessed as lethargy at 10.8 mg/kg, sc after 1 hr post-injection; type: organism-based; details: in vivo
# [13] = Ratio of AUClast in brain to plasma in C57BL/6 mouse at 10.8 mg/kg, iv administered as single dose measured 24 hrs by UPLC-MS/MS analysis; type: ADME, organism-based; in short: as §1
# [14] = Tmax in C57BL/6 mouse brain at 10.8 mg/kg, iv administered as single dose measured 24 hrs by UPLC-MS/MS analysis; type: ADME, organism-based; in short: as §3
# [15] = AUClast in C57BL/6 mouse plasma at 10.8 mg/kg, iv administered as single dose measured 24 hrs by UPLC-MS/MS analysis; type: ADME, organism-based; parameters: dose 10.8 mg/kg, route intravenous, time 0 - last; in short: as §3
# [16] = Metabolic stability in mouse plasma assessed as parent compound remaining at 5 uM after 4 hrs by UPLC-MS/MS analysis; type: ADME, cell-free; details: read-out: Stability; in short: as §4
# [17] = test system: Mus musculus; experiment: Acute toxicity in C57BL/6 mouse assessed as lethargy at 10.8 mg/kg, po after 1 hr post-injection; type: organism-based; details: in vivo
# [18] = Metabolic stability in human liver microsomes assessed as parent compound remaining at 1 uM after 60 mins by UPLC-MS/MS analysis; type: ADME, microsome; in short: as §2
# [19] = test system: Mus musculus; experiment: Acute toxicity in C57BL/6 mouse assessed as piloerection at 10.8 mg/kg, iv after 1 hr post-injection; type: organism-based; details: in vivo
# [20] = Cmax in C57BL/6 mouse plasma at 20 mg/kg, iv administered as single dose measured 24 hrs by UPLC-MS/MS analysis; type: ADME, organism-based; parameters: dose 20 mg/kg, route intravenous; in short: as §1
# [21] = target: T1, Amine oxidase [flavin-containing] B (Homo sapiens, UniProt P27338); experiment: Inhibition of human recombinant MAO-B expressed in baculovirus infected BTI-TN-5B1-4 insect cells using benzylamine as substrate preincubated for 1 hr followed by substrate addition and measured after 30 mins by resazurin dye-based fluorescence assay; type: cell-based
# T1 sequence (P27338 whole entry): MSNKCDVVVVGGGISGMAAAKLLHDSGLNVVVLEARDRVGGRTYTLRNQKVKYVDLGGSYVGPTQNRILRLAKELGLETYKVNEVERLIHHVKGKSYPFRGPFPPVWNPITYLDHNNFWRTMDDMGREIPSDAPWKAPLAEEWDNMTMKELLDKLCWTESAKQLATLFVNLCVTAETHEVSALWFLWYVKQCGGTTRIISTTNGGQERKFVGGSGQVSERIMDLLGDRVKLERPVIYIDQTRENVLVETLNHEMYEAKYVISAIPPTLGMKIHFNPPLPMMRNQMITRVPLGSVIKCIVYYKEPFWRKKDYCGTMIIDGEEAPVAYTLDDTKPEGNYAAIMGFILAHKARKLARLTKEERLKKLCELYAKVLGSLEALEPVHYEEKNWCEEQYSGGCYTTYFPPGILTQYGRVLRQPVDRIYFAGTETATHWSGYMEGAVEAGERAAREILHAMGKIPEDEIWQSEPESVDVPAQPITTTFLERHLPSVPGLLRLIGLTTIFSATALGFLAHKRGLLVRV
# [22] = Tmax in C57BL/6 mouse brain at 20 mg/kg, iv administered as single dose measured 24 hrs by UPLC-MS/MS analysis; type: ADME, organism-based; in short: as §1
# [23] = test system: Mus musculus; experiment: Acute toxicity in C57BL/6 mouse assessed as abnormal clinical signs at […], po administered as single dose measured after 24 hrs post-injection; type: organism-based; details: in vivo
# [24] = Cmax in C57BL/6 mouse brain at 20 mg/kg, iv administered as single dose measured 24 hrs by UPLC-MS/MS analysis; type: ADME, organism-based; parameters: dose 20 mg/kg, route intravenous; in short: as §1
# [25] = Efflux ratio of apparent permeability in MDCK-WT cells at 10 uM after 1 hr in absence of P-gp inhibitor verapamil by UPLC-MS/MS analysis; details: dog
# [26] = target: T2, Amine oxidase [flavin-containing] A (Homo sapiens, UniProt P21397); experiment: Inhibition of human recombinant MAO-A expressed in baculovirus infected BTI-TN-5B1-4 insect cells using tyramine as substrate preincubated for 1 hr followed by substrate addition and measured after 30 mins by resazurin dye-based fluorescence assay
# T2 sequence (P21397 whole entry): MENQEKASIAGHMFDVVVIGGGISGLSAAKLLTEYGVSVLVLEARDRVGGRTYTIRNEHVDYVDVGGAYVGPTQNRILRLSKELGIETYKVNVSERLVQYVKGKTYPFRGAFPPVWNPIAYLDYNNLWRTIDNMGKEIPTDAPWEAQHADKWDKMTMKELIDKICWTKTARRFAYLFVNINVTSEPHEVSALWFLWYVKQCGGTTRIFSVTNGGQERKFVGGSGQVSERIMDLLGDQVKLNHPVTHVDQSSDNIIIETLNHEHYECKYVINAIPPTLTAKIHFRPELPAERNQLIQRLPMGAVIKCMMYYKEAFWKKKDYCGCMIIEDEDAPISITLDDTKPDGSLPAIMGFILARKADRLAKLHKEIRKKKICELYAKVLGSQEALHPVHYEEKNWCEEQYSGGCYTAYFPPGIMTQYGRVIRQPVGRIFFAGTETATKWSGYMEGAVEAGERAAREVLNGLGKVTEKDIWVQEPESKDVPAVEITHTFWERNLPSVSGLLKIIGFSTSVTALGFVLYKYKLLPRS
# [27] = test system: P-gp (MDR1); experiment: Efflux ratio of apparent permeability in MDCK2-MDR1 cells at 10 uM after 1 hr in absence of P-gp inhibitor verapamil by UPLC-MS/MS analysis; type: ADME, cell-based, Canis lupus familiaris; details: dog, MDCK-MDR1
# In short: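 MDCK-WT (MEM-α/10% FBS) or MDCK-MDR1 II (DMEM/10% FBS) cells were grown 3 days on 12-well transwells. Integrity was checked by TEER and 100 μM Lucifer yellow. Cells were washed in HBSS/10 mM HEPES. Compound at 10 μM was added apically or basally, in triplicate, ±100 μM verapamil. Receiver sampled at 1 h by UPLC-MS/MS. Efflux ratio = Papp B→A / Papp A→B.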
# [28] = test system: Mus musculus; experiment: Acute toxicity in C57BL/6 mouse assessed as abnormal clinical signs at […], sc administered as single dose measured after 24 hrs post-injection; type: organism-based; details: in vivo
# [29] = AUClast in C57BL/6 mouse brain at 20 mg/kg, iv administered as single dose measured 24 hrs by UPLC-MS/MS analysis; type: ADME, organism-based; parameters: dose 20 mg/kg, time 0 - last, route intravenous; in short: as §1
# [30] = test system: Mus musculus; experiment: Acute toxicity in C57BL/6 mouse assessed as abnormal clinical signs at […], iv administered as single dose measured after 24 hrs post-injection; type: organism-based; details: in vivo
# [31] = AUClast in C57BL/6 mouse plasma at 20 mg/kg, iv administered as single dose measured 24 hrs by UPLC-MS/MS analysis; type: ADME, organism-based; parameters: dose 20 mg/kg, route intravenous, time 0 - last; in short: as §1
# [32] = Metabolic stability in mouse liver microsomes assessed as parent compound remaining at 1 uM after 60 mins in presence of NADPH by UPLC-MS/MS analysis; type: ADME, microsome; details: read-out: Stability; in short: as §2
# [33] = Metabolic stability in cryopreserved mouse hepatocytes assessed as parent compound remaining at 1 uM after 60 mins by UPLC-MS/MS analysis; type: ADME, cell-based, Hepatocyte; details: read-out: Stability
# [34] = Ratio of AUClast in brain to plasma in C57BL/6 mouse at 20 mg/kg, iv administered as single dose measured 24 hrs by UPLC-MS/MS analysis; type: ADME, organism-based; in short: as §1
# [35] = Tmax in C57BL/6 mouse plasma at 20 mg/kg, iv administered as single dose measured 24 hrs by UPLC-MS/MS analysis; type: ADME, organism-based
# In short: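 Plasma cleaned by protein precipitation with phospholipid removal, then UPLC-MS/MS in MRM mode. Tmax obtained by noncompartmental analysis.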
# [36] = Apparent half-life of the terminal disposition phase in C57BL/6 mouse plasma at 20 mg/kg, iv administered as single dose measured 24 hrs by UPLC-MS/MS analysis; type: ADME, organism-based; details: read-out: t1/2 lambda z (converted); in short: as §1
smiles,measurement,setting,value
C#CCN(C)[C@H](C)Cc1ccccc1 [SELEGILINE],AUC(0-t) at 24 h,[1],1390 ng·h/mL
same,Stability,[2],Unstable
same,Activity,[3],Toxic
same,Tmax,[4],5 min
same,Activity,[5],Toxic
same,half-life,[6],33.6 min
same,Activity,[7],Toxic
same,Cmax,[8],4220 ng/mL
same,"remaining at 4 h, 5 µM",[9],55%
same,half-life,[10],17.4 min
same,Cmax,[11],569 ng/mL
same,Activity,[12],Toxic
same,Kp at 24 h,[13],5.73
same,Tmax,[14],5 min
same,AUC(0-t) at 24 h,[15],242 ng·h/mL
same,"remaining at 4 h, 5 µM",[16],61%
same,Activity,[17],Toxic
same,Stability,"[18]; microsomes, 1 h, 1 µM",Unstable
same,Activity,[19],Toxic
C[C@H](Cc1ccc(OCc2cccc(Cl)c2)cc1)N(C)CC(=O)O,Cmax,[20],16600 ng/mL
same,IC50,[21],264 nM
same,Tmax,[22],60 min
same,Activity,[23],Non-Toxic
same,Cmax,[24],648 ng/mL
same,"efflux ratio at 1 h, 10 µM",[25],1.23
same,IC50,[26],> 50000 nM
same,"remaining at 4 h, 5 µM",[9],≥ 75%
same,"efflux ratio at 1 h, 10 µM",[27],1.75
same,Activity,[28],Non-Toxic
same,AUC(0-t) at 24 h,[29],2280 ng·h/mL
same,Activity,[30],Non-Toxic
same,"remaining at 4 h, 5 µM",[16],≥ 75%
same,AUC(0-t) at 24 h,[31],112000 ng·h/mL
same,"remaining at 1 h, 1 µM",[32],87.3%
same,"remaining at 1 h, 1 µM","[18]; liver microsomes, read-out: Stability",≥ 90%
same,"remaining at 1 h, 1 µM",[33],≥ 90%
same,Kp at 24 h,[34],0.02
same,Tmax,[35],5 min
same,half-life,[36],271 min

# Source: ChEMBL document CHEMBL4229446, “Development of Novel Monoamine Oxidase-B (MAO-B) Inhibitors with Reduced Blood-Brain Barrier Permeability for the Potential Management of Noncentral Nervous System (CNS) Diseases” (J Med Chem, 2018)
